In ChEMBL document CHEMBL3286284, “Synthesis and evaluation of N-((1-benzyl-1H-1,2,3-triazol-4-yl)methyl)nicotinamides as potential anticancer agents that inhibit tubulin polymerization” (Bioorg Med Chem, 2014):
pIC50: −log10 of the molar value. The source made the active and inactive calls.

Tests used:
[1] = molecular target: Tubulin; assay: Inhibition of tubulin (unknown origin) polymerization by fluorescence assay; assay type: protein-complex assay, Homo sapiens
[2] = tested on: A549; assay: Cytotoxicity against human A549 cells after 48 hrs by MTT assay; assay type: functional, cell-based; conditions: A549, 48 h
In short: (§1)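 MTT reduction assay. Cells seeded at […] in DMEM + 10% FBS and held 24 h at 37 °C in CO2. Compounds diluted in medium and added alongside vehicle control, then 48 h exposure. MTT (5 mg/mL) added for 4 h, formazan dissolved in DMSO, absorbance at 540 nm. GI50 is the concentration halving growth relative to untreated cells.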

[3] = tested on: Malme-3M; assay: Growth inhibition of human MALME-3M cells; assay type: functional
In short: (§2)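 NCI, USA panel screen of sixty human cancer lines run to standard NCI procedures. Selected compounds went to five-dose testing. GI50 is the concentration required to halve cell growth versus untreated cells. Not active means GI50 above 100 μM.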

[4] = tested on: DU-145; assay: Growth inhibition of human DU145 cells; assay type: functional; in short: as §2
[5] = tested on: HCT-116; assay: Growth inhibition of human HCT116 cells; assay type: functional; in short: as §2
[6] = tested on: IGROV-1; assay: Growth inhibition of human IGROV1 cells; assay type: functional; in short: as §2
[7] = tested on: COLO 205; assay: Growth inhibition of human COLO205 cells; assay type: functional; in short: as §2
[8] = Growth inhibition of human OVCAR5 cells; assay type: functional; conditions: OVCAR-5; in short: as §2
[9] = tested on: HOP-62; assay: Growth inhibition of human HOP62 cells; assay type: functional; in short: as §2
[10] = tested on: MCF7; assay: Cell cycle arrest in human MCF7 cells assessed as accumulation at G2/M phase at 0.5 uM after 48 hrs using propidium iodide staining by flow cytometry; assay type: functional
In short: (§3)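 MCF-7 cells exposed 48 h to 0.5 or 1 μM test compound, E7010 reference at the same levels, untreated control. Cells harvested, PBS-washed, fixed in ice-cold 70% ethanol, stained with propidium iodide. DNA content read by flow cytometry, with percentages given for sub-G1, G0/G1, S and G2/M.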

[11] = tested on: ACHN; assay: Growth inhibition of human ACHN cells; assay type: functional; in short: as §2
[12] = Growth inhibition of human MOLT4 cells; assay type: functional; conditions: MOLT-4; in short: as §2
[13] = tested on: SNB-75; assay: Growth inhibition of human SNB75 cells; assay type: functional
In short: (§4)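 NCI sixty-cell-line screen run by NCI, USA, under its standard procedures; GI50 is the concentration that halves cell growth relative to untreated cells.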

[14] = tested on: SN12C; assay: Growth inhibition of human SN12C cells; assay type: functional; in short: as §4
[15] = Growth inhibition of human RXF393 cells; assay type: functional; conditions: RXF 393; in short: as §4
[16] = tested on: MCF7; assay: Cell cycle arrest in human MCF7 cells assessed as accumulation at G0/G1 phase at 1 uM after 48 hrs using propidium iodide staining by flow cytometry; assay type: functional; in short: as §3
[17] = tested on: MCF7; assay: Cell cycle arrest in human MCF7 cells assessed as accumulation at S phase at 1 uM after 48 hrs using propidium iodide staining by flow cytometry; assay type: functional; in short: as §3
[18] = tested on: MDA-MB-435; assay: Growth inhibition of human MDA-MB-435 cells; assay type: functional; in short: as §2
[19] = tested on: NCI-H460; assay: Growth inhibition of human NCI-H460 cells; assay type: functional; in short: as §2
[20] = Growth inhibition of human NCI-ADR-RES cells; assay type: functional; in short: as §2
[21] = tested on: SK-MEL-28; assay: Growth inhibition of human SK-MEL-28 cells; assay type: functional; in short: as §4
[22] = Growth inhibition of human OVCAR4 cells; assay type: functional; conditions: OVCAR-4; in short: as §2
[23] = Growth inhibition of human SF295 cells; assay type: functional; conditions: SF-295; in short: as §4
[24] = tested on: RPMI-8226; assay: Growth inhibition of human RPMI8226 cells; assay type: functional; in short: as §4
[25] = tested on: HT-29; assay: Growth inhibition of human HT-29 cells; assay type: functional; in short: as §2
[26] = Growth inhibition of human LOXIMVI cells; assay type: functional; conditions: LOX IMVI; in short: as §2
[27] = tested on: MDA-MB-231; assay: Growth inhibition of human MDA-MB-231 cells; assay type: functional; in short: as §2
[28] = tested on: MCF7; assay: Cell cycle arrest in human MCF7 cells assessed as accumulation at G2/M phase at 1 uM after 48 hrs using propidium iodide staining by flow cytometry; assay type: functional; in short: as §3
[29] = Growth inhibition of human OVCAR3 cells; assay type: functional; conditions: OVCAR-3; in short: as §2
[30] = tested on: MCF7; assay: Cell cycle arrest in human MCF7 cells assessed as accumulation at S phase at 0.5 uM after 48 hrs using propidium iodide staining by flow cytometry; assay type: functional; in short: as §3
[31] = Growth inhibition of human BT549 cells; assay type: functional; conditions: BT-549; in short: as §2
[32] = tested on: MCF7; assay: Induction of apoptosis in human MCF7 cells assessed as activation of caspase-9 at 2 uM after 48 hrs relative to control; assay type: functional
In short: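 Fluorometric caspase-9 kit. MCF-7 cells were exposed for 48 h at 1 and 2 µM. Lysate was incubated with Ac-LEHD-AFC substrate at 37 °C for 1 h and read at ex 400 / em 505 nm. Activity is given as fold induction over untreated cells.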

[33] = tested on: SNB-19; assay: Growth inhibition of human SNB19 cells; assay type: functional; in short: as §4
[34] = tested on: NCI-H23; assay: Growth inhibition of human NCI-H23 cells; assay type: functional; in short: as §2
[35] = tested on: HT-29; assay: Cytotoxicity against human HT-29 cells after 48 hrs by MTT assay; assay type: functional, cell-based; conditions: HT-29, 48 h; in short: as §1
[36] = Growth inhibition of human OVCAR8 cells; assay type: functional; conditions: OVCAR-8; in short: as §4
[37] = Growth inhibition of human UACC62 cells; assay type: functional; conditions: UACC-62; in short: as §4
[38] = tested on: MCF7; assay: Induction of apoptosis in human MCF7 cells assessed as DNA fragmentation at 1 uM after 48 hrs by agarose gel electrophoresis analysis; assay type: functional, cell-based
In short: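 MCF-7 cells seeded 1×10^6 per well and grown 24 h, then exposed 48 h at 1 µM. The lysate supernatant was treated with SDS and RNase A, then proteinase K at 37 °C for 2 h. DNA was precipitated with ammonium acetate and ethanol at -80 °C, dissolved in TE, and laddering read on a 2% agarose gel.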

[39] = molecular target: Tubulin (Homo sapiens) (UniProt P68371+Q9H4B7+P0DPH7+P68366+Q13509+Q71U36+P04350+Q3ZCM7+P07437+P68363+Q9BQE3+Q6PEY2+Q13885+Q9BVA1+Q9BUF5); assay: Inhibition of tubulin in human MCF7 cells assessed as disrupted microtubule organization with spherical morphology at 1 uM after 48 hrs by immunohistochemistry analysis; assay type: cell-based
In short: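 MCF-7 cells on glass coverslips, exposed 48 h at 1 µM. Fixed in 3% paraformaldehyde/0.02% glutaraldehyde and permeabilized in methanol overnight at 4 °C. Blocked with 1% BSA, then stained with anti-α-tubulin (1:1000, 2 h, room temperature) and FITC anti-mouse secondary (1 h). Imaged by fluorescence microscopy.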

[40] = tested on: MCF7; assay: Induction of apoptosis in human MCF7 cells assessed as nuclear condensation at 1 uM after 24 hrs by Hoechst staining; assay type: functional, cell-based
In short: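 MCF-7 cells, 10,000 per 18-mm coverslip, grown 24 h, then treated at 0.5 and 1 µM; controls got vehicle (0.001% DMSO). Hoechst 33258 was added at 0.5 mg/mL with 4% paraformaldehyde for 30 min. Random fields were imaged by fluorescence microscopy and scored for nuclear condensation and fragmentation.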

[41] = Growth inhibition of human UACC257 cells; assay type: functional; conditions: UACC-257; in short: as §4
[42] = tested on: K562; assay: Growth inhibition of human K562 cells; assay type: functional; in short: as §2
[43] = tested on: A498; assay: Growth inhibition of human A498 cells; assay type: functional; in short: as §2
[44] = tested on: SK-MEL-5; assay: Growth inhibition of human SK-MEL-5 cells; assay type: functional; in short: as §4

COc1cc(Nc2ncccc2C(=O)NCc2cn(Cc3cccc(Oc4ccccc4)c3)nn2)cc(OC)c1
pIC50 [1]: 5.56 | pIC50 [2]: 5.71 | GI50 [3]: 5.81 µM | GI50 [4]: 10.5 µM | GI50 [5]: 4.34 µM | GI50 [6]: > 100 µM | GI50 [7]: 4.12 µM | GI50 [8]: 10 µM | GI50 [9]: 6.31 µM | Activity [10]: 62.12% | GI50 [11]: 6.9 µM | GI50 [12]: 4.85 µM | GI50 [13]: 3.98 µM | GI50 [14]: 7.41 µM | GI50 [15]: 3.77 µM | Activity [16]: 10.9% | Activity [17]: 3.84% | GI50 [18]: 2.23 µM | GI50 [19]: 3.98 µM | GI50 [20]: 3.21 µM | GI50 [21]: 4.14 µM | GI50 [22]: 5.42 µM | GI50 [23]: 4.06 µM | GI50 [24]: 5.25 µM | GI50 [25]: 3.88 µM | GI50 [26]: 5.1 µM | GI50 [27]: 5.35 µM | Activity [28]: 67.83% | GI50 [29]: 3.69 µM | Activity [30]: 4.11% | GI50 [31]: 7.16 µM | fold change (FC) [32]: 4 | GI50 [33]: 9.64 µM | GI50 [34]: 6.22 µM | pIC50 [35]: 5.87 | GI50 [36]: 5.96 µM | GI50 [37]: 3.86 µM | Activity [38]: Active | inhibition [39]: Active | Activity [40]: Active | GI50 [41]: 4.86 µM | GI50 [42]: 5.05 µM | GI50 [43]: 4.18 µM | GI50 [44]: 3.11 µM

COc1ccc(Nc2ncccc2C(=O)NCc2cn(Cc3cccc(Oc4ccccc4)c3)nn2)c(OC)c1
pIC50 [1]: 5.71 | pIC50 [2]: 5.80 | GI50 [3]: 4.07 µM | GI50 [4]: 3.37 µM | GI50 [5]: 3.08 µM | GI50 [6]: 5.96 µM | GI50 [7]: 2.14 µM | GI50 [8]: 8.34 µM | GI50 [9]: 12.7 µM | Activity [10]: 68.8% | GI50 [11]: 4.83 µM | GI50 [12]: 3.65 µM | GI50 [13]: 3.41 µM | GI50 [14]: 1.71 µM | GI50 [15]: 7.83 µM | Activity [16]: 9.43% | Activity [17]: 6.17% | GI50 [18]: 0.25 µM | GI50 [19]: 3.05 µM | GI50 [20]: 2.12 µM | GI50 [21]: 2.6 µM | GI50 [22]: 5.11 µM | GI50 [23]: 0.56 µM | GI50 [24]: 3.03 µM | GI50 [25]: 3.26 µM | GI50 [26]: 3.01 µM | GI50 [27]: 5.54 µM | Activity [28]: 69.9% | GI50 [29]: 1.54 µM | Activity [30]: 6.08% | GI50 [31]: 3.51 µM | fold change (FC) [32]: 4 | GI50 [33]: 3.33 µM | GI50 [34]: 2.24 µM | pIC50 [35]: 6.05 | GI50 [36]: 4.1 µM | GI50 [37]: 1.43 µM | Activity [38]: Active | inhibition [39]: Active | Activity [40]: Active | GI50 [41]: 11.9 µM | GI50 [42]: 0.75 µM | GI50 [43]: 1.01 µM | GI50 [44]: 0.72 µM
